Laboratory results: ChEMBL document CHEMBL1143238, “Oxazaborolidine derivatives inducing autoinducer-2 signal transduction in Vibrio harveyi” (2008)
Converted amounts (≈) assume the structure as drawn. The source made the active and inactive calls. The calls are words filed in the database; no cut-off is given here.

What was measured:
Vibrio harveyi [1] = experiment: Antibacterial activity against Vibrio harveyi BB886 mutant after 18 hrs; assay type: functional
Procedure, shortened: (§1)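 Strains were grown aerobically at 30 °C with shaking in AB medium. Growth was read as OD595 after 18 h incubation. Each experiment was run in triplicate and repeated three times.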

Vibrio harveyi [2] = experiment: Antibacterial activity against Vibrio harveyi MM77 mutant after 18 hrs; assay type: functional; procedure, shortened: as §1
Vibrio harveyi [3] = experiment: Antibacterial activity against Vibrio harveyi BB170 mutant after 18 hrs; assay type: functional; procedure, shortened: as §1
Vibrio harveyi [4] = experiment: Induction of bioluminescence in Vibrio harveyi BB170 mutant (sensor 1-, sensor 2+) at 600 uM; assay type: functional, organism-based
Procedure, shortened: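 Strain was grown in AB medium at 30 °C with shaking to 1.5–2.5 · 10^9 CFU/ml (15–16 h), then diluted 1:5000 or 1:10,000 into fresh AB medium containing compound. Incubation was at 30 °C for about 7 h with luminescence monitoring. Light was normalized to CFU or OD595. Fold induction over endogenous luminescence was taken at the minimum-luminescence point (3–4 h). Negative control was fresh AB medium; positive control was 10% v/v BB152 spent medium.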

Row | SMILES | MIC (Vibrio harveyi [1]) [mM] | MIC (Vibrio harveyi [2]) [mM] | MIC (Vibrio harveyi [3]) [mM] | Activity (Vibrio harveyi [4])
1 | CC1(C)COB(c2ccccc2)N1 | 5 (≈ 875 µg/mL) | 10 (≈ 1750 µg/mL) |  | 
2 | C[C@H]1NB(c2ccccc2)O[C@@H]1c1ccccc1 | 10 (≈ 2370 µg/mL) | 10 (≈ 2370 µg/mL) | 10 (≈ 2370 µg/mL) | 
3 | C[C@H]1[C@@H](c2ccccc2)OB(c2ccccc2)N1C |  |  |  | Active
4 | CCCCB1O[C@H](c2ccccc2)[C@H](C)N1C | 10 (≈ 2310 µg/mL) | 10 (≈ 2310 µg/mL) |  | 
